Data on six molecules can be found in ChEMBL document CHEMBL4715765, “Fluoro analogs of bioactive oxy-sterols: Synthesis of an EBI2 agonist with enhanced metabolic stability” (Bioorg Med Chem Lett, 2016).

pEC50: −log10 of the molar value. Where only a bound is given, the exact number is not on record here.

The target of data set [1] is T1, G-protein coupled receptor 183 (Homo sapiens, UniProt P32249). The data set is described as follows: Agonist activity at Go2-q-coupled EBI2 (unknown origin) expressed in COS7 cell membranes assessed as stimulation of [35S]GTPgammaS binding preincubated for 20 mins followed by [35S]GTPgammaS addition and measured after 1 hr by scintillation counting analysis. Type of data set: functional, Membrane. In outline:
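[35S]GTPγS binding measured in membranes of COS7 cells transiently transfected with human, rat or mouse EBI2, with receptor coupled through Go2. Compounds tested as concentration-response series (log M plots) to give EC50 and % Emax for each species' receptor.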

Data set [2] deals with G-protein coupled receptor 183 (Rattus norvegicus) (UniProt D4A7K7). Briefly: Agonist activity at Go2-q-coupled rat EBI2 expressed in COS7 cell membranes assessed as stimulation of [35S]GTPgammaS binding at 1 uM preincubated for 20 mins followed by [35S]GTPgammaS addition and measured after 1 hr by scintillation counting analysis relative to control. Particulars: Membrane, filed as agonist, time 80.0 min. In outline: (§1)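 [35S]GTPγS binding measured on COS7 cells transiently transfected with human, rat or mouse EBI2, using a Gαo2 chimera set-up. Concentration-response testing ran up to a top concentration of 1. EC50 and % Emax were taken from the curves, with Emax referenced to 7α,25-OHC.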
A general note: GTPγS is a poorly hydrolysed GTP analogue; its binding reports G protein activation.

For data set [3], the target named is G-protein coupled receptor 183 (Rattus norvegicus, UniProt D4A7K7). Briefly: Agonist activity at Go2-q-coupled rat EBI2 expressed in COS7 cell membranes assessed as stimulation of [35S]GTPgammaS binding preincubated for 20 mins followed by [35S]GTPgammaS addition and measured after 1 hr by scintillation counting analysis. On the set-up: species or system Membrane. In outline: as §1

The nature of data set [4]: Tmax in mouse at 20 mg/kg, ip. Type of data set: ADME, organism-based. The following applies: in vivo.
Data set [5] can be described thus: Metabolic stability in rat liver microsomes assessed as half life. The format is ADME, Microsome. For orientation: Liver microsomes are vesicles of endoplasmic reticulum, rich in cytochrome P450 enzymes.
Data set [6] addresses G-protein coupled receptor 183 (Mus musculus) (UniProt Q3U6B2). The data set is described as follows: Agonist activity at Go2-q-coupled mouse EBI2 expressed in COS7 cell membranes assessed as stimulation of [35S]GTPgammaS binding at 1 uM preincubated for 20 mins followed by [35S]GTPgammaS addition and measured after 1 hr by scintillation counting analysis relative to control. Type of data set: functional. The following applies: Membrane, filed as agonist, time 80.0 min. A digest of the protocol: as §1

The nature of data set [7]: AUClast in mouse at 20 mg/kg, sc. Particulars: in vivo. Type of data set: ADME, organism-based. On the set-up: time 0 - last, route subcutaneous, dose 20 mg/kg.
The nature of data set [8]: AUClast in mouse at 20 mg/kg, ip. On the set-up: route intraperitoneal, time 0 - last, dose 20 mg/kg. The following applies: in vivo. Type of data set: ADME, organism-based.
Data set [9] is described as follows: Metabolic stability in mouse liver microsomes assessed as half life. Type of data set: ADME, Microsome.
A short description of data set [10]: Tmax in mouse at 20 mg/kg, sc. Type of data set: ADME, organism-based. The following applies: in vivo.
The target of data set [11] is G-protein coupled receptor 183 (Mus musculus, UniProt Q3U6B2). Briefly: Agonist activity at Go2-q-coupled mouse EBI2 expressed in COS7 cell membranes assessed as stimulation of [35S]GTPgammaS binding preincubated for 20 mins followed by [35S]GTPgammaS addition and measured after 1 hr by scintillation counting analysis. The format is functional, Membrane. A digest of the protocol: as §1

In data set [12] the target is T1, G-protein coupled receptor 183. The data set is described as follows: Agonist activity at Go2-q-coupled human EBI2 expressed in COS7 cell membranes assessed as stimulation of [35S]GTPgammaS binding preincubated for 20 mins followed by [35S]GTPgammaS addition and measured after 1 hr by scintillation counting analysis. The format is functional, Membrane. In outline: as §1

Data set [13] in a line: Metabolic stability in human liver microsomes assessed as half life. The format is ADME, Microsome.
Data set [14] is described as follows: Cmax in mouse at 20 mg/kg, sc. Particulars: in vivo. The format is ADME, organism-based. Further details: route subcutaneous, dose 20 mg/kg.
A short description of data set [15]: Terminal half life in mouse at 20 mg/kg, ip. The format is ADME, organism-based. The following applies: in vivo, read-out: beta t1/2 (converted).
Data set [16] has as its target T1, G-protein coupled receptor 183. Briefly: Agonist activity at Go2-q-coupled human EBI2 expressed in COS7 cell membranes assessed as stimulation of [35S]GTPgammaS binding at 1 uM preincubated for 20 mins followed by [35S]GTPgammaS addition and measured after 1 hr by scintillation counting analysis relative to control. The format is functional. The following applies: Membrane, filed as agonist, time 80.0 min. In outline: as §1

Data set [17] is described as follows: Cmax in mouse at 20 mg/kg, ip. Type of data set: ADME, organism-based. Further details: route intraperitoneal, dose 20 mg/kg. The following applies: in vivo.
Data set [18] is described as follows: Terminal half life in mouse at 20 mg/kg, sc. The format is ADME, organism-based. The following applies: in vivo, read-out: beta t1/2 (converted).
Data set [19] can be described thus: Elimination half-life in po dosed mouse. Type of data set: ADME, organism-based. Particulars: in vivo, read-out: beta t1/2 (converted).

G-protein coupled receptor 183 (Mus musculus, UniProt Q3U6B2), sequence (Q3U6B2 whole entry): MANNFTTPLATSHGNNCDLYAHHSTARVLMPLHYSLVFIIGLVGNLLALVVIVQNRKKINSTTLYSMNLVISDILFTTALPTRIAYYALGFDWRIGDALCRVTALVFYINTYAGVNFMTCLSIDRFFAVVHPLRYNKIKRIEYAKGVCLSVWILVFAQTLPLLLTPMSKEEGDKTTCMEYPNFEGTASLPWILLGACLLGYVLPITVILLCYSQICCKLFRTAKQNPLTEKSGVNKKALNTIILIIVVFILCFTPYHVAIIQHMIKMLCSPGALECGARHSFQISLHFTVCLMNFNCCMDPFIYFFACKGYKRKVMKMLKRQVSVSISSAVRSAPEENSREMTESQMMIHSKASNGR
G-protein coupled receptor 183 (Mus musculus), sequence (Q3U6B2 whole entry): as above
G-protein coupled receptor 183 (Rattus norvegicus, UniProt D4A7K7), sequence (D4A7K7 whole entry): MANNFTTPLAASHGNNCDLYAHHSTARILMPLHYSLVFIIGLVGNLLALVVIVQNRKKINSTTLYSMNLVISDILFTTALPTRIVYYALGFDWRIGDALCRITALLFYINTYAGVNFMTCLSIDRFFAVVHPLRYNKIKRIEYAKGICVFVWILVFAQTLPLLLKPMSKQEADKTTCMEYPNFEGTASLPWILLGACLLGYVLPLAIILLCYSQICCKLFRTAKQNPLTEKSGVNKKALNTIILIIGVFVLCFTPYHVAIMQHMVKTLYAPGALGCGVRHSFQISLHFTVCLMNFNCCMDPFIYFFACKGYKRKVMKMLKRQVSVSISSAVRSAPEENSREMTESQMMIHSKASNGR
G-protein coupled receptor 183 (Rattus norvegicus), sequence (D4A7K7 whole entry): as above
T1 sequence (P32249 whole entry): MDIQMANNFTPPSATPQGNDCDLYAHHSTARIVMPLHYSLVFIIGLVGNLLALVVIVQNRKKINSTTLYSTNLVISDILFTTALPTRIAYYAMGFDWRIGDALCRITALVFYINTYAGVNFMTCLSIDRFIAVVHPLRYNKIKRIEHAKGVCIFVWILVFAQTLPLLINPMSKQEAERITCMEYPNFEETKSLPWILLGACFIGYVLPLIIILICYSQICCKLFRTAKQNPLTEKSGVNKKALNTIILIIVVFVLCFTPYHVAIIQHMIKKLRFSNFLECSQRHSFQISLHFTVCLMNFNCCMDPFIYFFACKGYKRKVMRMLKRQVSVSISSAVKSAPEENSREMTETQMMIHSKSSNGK

For `C[C@H](CCCC(C)(C)O)[C@H]1CC[C@H]2[C@@H]3[C@@H](O)C=C4C[C@@H](O)CC[C@]4(C)[C@H]3CC[C@]12C`, the negative logarithm of the EC50 (pEC50) in [1] is 8.68.

With `C[C@H](CCCC(C)(C)O)[C@H]1CC[C@H]2[C@@H]3[C@H](O)C=C4C[C@@H](O)CC[C@]4(C)[C@H]3CC[C@]12C`, the maximal effect (Emax) in [2], in data set [6] and in data set [16] was 100% in each case. Moreover, the pEC50 in data set [3] was 8.88; in [1], 9.85; in data set [11], 9.15; in data set [12], 10.49. The time to peak (Tmax) in data set [4] is 15 min; in [10], 19.8 min. Further, the half-life in [5] was 15 min; in data set [9] it was 11 min; in [13], 30 min; in data set [15], 24 min; in data set [18], 30 min. Moreover, the AUC(0-t) was determined as 3140 ng·h/mL in data set [7] and 2940 ng·h/mL in data set [8]. Besides, the highest concentration (Cmax) was found to be 4340 ng/mL in data set [14] and 4460 ng/mL in data set [17].

For the molecule `CC(CO)CCC[C@@H](C)[C@H]1CC[C@H]2[C@H]3C(CC[C@]12C)[C@@]1(C)CC[C@H](O)CC1=C[C@@H]3O` (single isomer, unassigned), the pEC50 in data set [1] was 7.29.

As to `C[C@H](CCCC(C)(C)O)[C@H]1CC[C@H]2[C@H]3[C@H](CC[C@]12C)[C@@]1(C)CC[C@H](O)CC1=C[C@]3(O)C(F)(F)F`, the maximal effect (Emax) in data set [2] amounted to 116%; in data set [6], 136%; in data set [16] it was 122%. In addition, the negative-log EC50 (pEC50) in data set [3] was 8.97; in data set [11], 8.79; in data set [12], 9.99. The half-life was 31 min in data set [5], more than 180 min in [9], 131 min in [13] and 600 min in data set [19].

As for `C[C@H](CCCC(C)(C)O)[C@H]1CC[C@H]2[C@H]3[C@H](CC[C@]12C)[C@@]1(C)CC[C@H](O)CC1=C[C@@]3(O)C(F)(F)F`, the maximum response (Emax) was 88% in [2], 60% in [6] and 100% in data set [16]. The negative-log EC50 (pEC50) in [3] was 7.84; in data set [11], 7.84; in [12] it was 8.39.

For the molecule `CC(CO)CCC[C@@H](C)[C@H]1CC[C@H]2[C@H]3C(CC[C@]12C)[C@@]1(C)CC[C@H](O)CC1=C[C@H]3O` (single isomer, unassigned), the pEC50 in data set [1] was 8.89.

A word on the pEC50: it is the EC50 on a negative log10 scale, so that one unit is a factor of ten. A word on the Emax: it is the greatest response seen or fitted, relative to the assay's reference. A word on the Tmax: it is the time from dosing to the highest level. What is called AUC(0-t) is the area under the concentration-time curve up to a stated or last time point. Read a low AUC(0-t) as less exposure. By Cmax is commonly meant the maximum level reached in the sampled fluid or tissue.
